Measurements: ChEMBL document CHEMBL4513216, “Probing the Open Global Health Chemical Diversity Library for Multistage-Active Starting Points for Next-Generation Antimalarials” (ACS Infect Dis, 2020)

Assay: Toxicity liver stage against HepG2, at 10uM
Assay type: cell-based
Parameters: test concentration 10 uM, cell line HepG2-A16-CD81EGFP
Details: human, HepG2-A16-CD81EGFP cells; read-out: INHIBITION
How it was run: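 Uninfected HepG2-A16-CD81EGFP cells, 3 × 10^3 per well, 1536-well, plated on prespotted compound at 10 μM final, parasite-free screening media added to match infected plates; puromycin 10 μM positive, DMSO 0.5% negative; run in parallel with 48 h PbLuc assay at 37 °C, 5% CO2; viability by CellTiter-Glo luminescence, normalized to controls.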

Question: Which cytotoxicity at 10 µM does the source give for `C=C(C)COc1ccccc1CNCCc1cc(O)nc(C)n1` here?
Answer: -1.6%

Question: With `Cc1ccc(-c2ccnc(NC(C)c3c(C)n[nH]c3C)n2)c(C)n1` (stereo not given) as the molecule, how does the cytotoxicity at 10 µM read?
Answer: 4.51%

Question: For `CN(C)CC1(O)CCCN(C(=O)c2ccccc2-n2cccn2)C1` (stereo not given), which cytotoxicity at 10 µM is on record?
Answer: -20.6%

Question: For `CCc1nc2c(c(NC3CC3)n1)CCN(C(=O)N1CCN(C)CC1)CC2`, which cytotoxicity at 10 µM is on record?
Answer: 0.445%

Question: Which cytotoxicity at 10 µM does the source give for `CCn1nc(NC(=O)Cn2ccc(C(C)=O)n2)c2ccccc21` here?
Answer: 12.8%

Question: With `Cc1ccc(CN2CCC(n3cc(CN4CCC(O)CC4)nn3)CC2)s1` as the molecule, how does the cytotoxicity at 10 µM read?
Answer: -3.53%

Question: With `COC1CCN(c2cc(C(C)C)nc3ccnn23)C1` (stereo not given) as the molecule, how does the cytotoxicity at 10 µM read?
Answer: 0.343%

Question: Which cytotoxicity at 10 µM does the source give for `CC1CCN(CC(=O)N(Cc2ccccc2)Cc2nccs2)C1=O` (stereo not given) here?
Answer: -0.0342%

Question: Which cytotoxicity at 10 µM does the source give for `O[C@]12CCNC[C@H]1CN(c1ncccc1Cl)CC2` here?
Answer: 10.2%

Question: With `CC(C)[C@H]1COC(=O)N1CC(=O)N1CCN(C(=O)c2ccco2)CC1` as the molecule, how does the cytotoxicity at 10 µM read?
Answer: 4.32%

Question: With `O=C1CCc2cc(S(=O)(=O)NCc3cc4n(n3)CCCNC4)ccc2N1` as the molecule, how does the cytotoxicity at 10 µM read?
Answer: -5.38%

Question: Which cytotoxicity at 10 µM does the source give for `Cc1cc(=O)n(CC(=O)Nc2cccc(Cl)c2)nc1C` here?
Answer: -6.84%

Question: For `c1csc(N2CCCN(Cc3noc(C4CC4)n3)CC2)n1`, which cytotoxicity at 10 µM is on record?
Answer: 3.41%

Question: With `CNc1nc(CNC(=O)Nc2cccc(CC(F)(F)F)c2)cs1` as the molecule, how does the cytotoxicity at 10 µM read?
Answer: -9.77%

Question: For `CC(C)N(Cc1ccccn1)S(=O)(=O)N1CCCC1c1ccco1` (stereo not given), which cytotoxicity at 10 µM is on record?
Answer: -3.92%

Question: With `O=C(NCCn1ccnc1)N1CCCC1c1cccs1` (stereo not given) as the molecule, how does the cytotoxicity at 10 µM read?
Answer: -7.51%

Question: For `NC(=O)Cn1cc(NC(=O)N2CCN(c3ccc(F)cc3)CC2)cn1`, which cytotoxicity at 10 µM is on record?
Answer: -12.9%

Question: With `N#Cc1ccsc1NC(=O)CN1CCOC(Cn2cccn2)C1` (stereo not given) as the molecule, how does the cytotoxicity at 10 µM read?
Answer: -5.66%

Question: For `CNc1cc(N2CCCC2CNCc2cnc(C)s2)ncn1` (stereo not given), which cytotoxicity at 10 µM is on record?
Answer: -3.78%

Question: For `COCCN1CCN(Cc2csc(-c3cnn(C)c3)n2)CC1`, which cytotoxicity at 10 µM is on record?
Answer: -9.71%

Question: For `CCNc1cc2c(nn1)CCN(C(=O)c1ccnc(C)n1)C2`, which cytotoxicity at 10 µM is on record?
Answer: -5.04%

Question: Which cytotoxicity at 10 µM does the source give for `O=S(=O)(CCCN1CCCC(Cn2cncn2)C1)c1ccccc1` (stereo not given) here?
Answer: -11.7%

Question: For `CCN(CC)C(=O)NCCc1ccn(-c2ccccc2)n1`, which cytotoxicity at 10 µM is on record?
Answer: -14%

Question: For `Cc1cc(CN2Cc3ccccc3CC2c2nnc(C)o2)no1` (stereo not given), which cytotoxicity at 10 µM is on record?
Answer: 2.89%

Question: Which cytotoxicity at 10 µM does the source give for `CC(C)C(CNC(=O)Nc1cn[nH]c1)N1CCOCC1` (stereo not given) here?
Answer: -6.83%

Question: Which cytotoxicity at 10 µM does the source give for `Cc1ccc(C(=O)N2CCCN(Cc3cscn3)CC2)o1` here?
Answer: -10.6%

Question: For `Cc1nn(C)c(N2CCOCC2)c1CNCc1ccc2c(c1)OCO2`, which cytotoxicity at 10 µM is on record?
Answer: -17.8%

Question: With `Cc1nnc(N2CCC(CCN(C)C)CC2)c(C#N)c1C` as the molecule, how does the cytotoxicity at 10 µM read?
Answer: -1.33%

Question: Which cytotoxicity at 10 µM does the source give for `CCc1noc(C)c1C(=O)N1CCCN(Cc2csc(C)n2)CC1` here?
Answer: -2.81%

Question: Which cytotoxicity at 10 µM does the source give for `CC(C)OCCCNC(=O)CS(=O)(=O)Cc1ccc(Cl)c(Cl)c1` here?
Answer: -9.7%

Question: With `O=C(NCCOc1cccc(Cl)c1)C1CC(=O)N(CC2CC2)C1` (stereo not given) as the molecule, how does the cytotoxicity at 10 µM read?
Answer: -0.98%

Question: For `O=C(COC(=O)Cc1cccs1)NCc1cccc(NC(=O)C2CC2)c1`, which cytotoxicity at 10 µM is on record?
Answer: -8.08%

Question: For `COC(=O)c1cccc(OCCn2nc(-c3cccs3)oc2=O)c1`, which cytotoxicity at 10 µM is on record?
Answer: -6.56%

Question: For `CCn1nc2c(cc1=O)CN(Cc1nc(-c3ccsc3)no1)CC2`, which cytotoxicity at 10 µM is on record?
Answer: -17.1%

Question: For `O=C(c1cccnc1N1CCOCC1)N1CCCC(n2ccnc2)C1` (stereo not given), which cytotoxicity at 10 µM is on record?
Answer: -3.56%

Question: With `CCS(=O)(=O)CCN1CCCC1c1noc(C2CC2)n1` (stereo not given) as the molecule, how does the cytotoxicity at 10 µM read?
Answer: -6.33%

Question: Which cytotoxicity at 10 µM does the source give for `CC(O)CN1CCN(C(=O)c2cccc(CC#N)c2)CC1` (stereo not given) here?
Answer: -3.74%

Question: With `CC(C)c1nnc2n1CCN(CCCS(=O)(=O)c1ccccc1)C2` as the molecule, how does the cytotoxicity at 10 µM read?
Answer: -12.3%

Question: Which cytotoxicity at 10 µM does the source give for `CC1CCN(C(=O)c2cccc3ncccc23)CC1` here?
Answer: 4.21%

Question: With `O=C(NCc1cccnc1-n1cccn1)C1CC(=O)N(CC2CC2)C1` (stereo not given) as the molecule, how does the cytotoxicity at 10 µM read?
Answer: 2.77%

Question: With `CC(C)CC(=O)N[C@H](C)c1c(-c2ccc(Cl)cc2)noc1C(=O)O` as the molecule, how does the cytotoxicity at 10 µM read?
Answer: 4.76%

Question: Which cytotoxicity at 10 µM does the source give for `Cc1ccc(CN2CCn3c(CN(C)C(C)C)cnc3C2)s1` here?
Answer: 8.33%

Question: Which cytotoxicity at 10 µM does the source give for `CC(C)CC(=O)N1CCC2(CC1)OC(C(N)=O)Cn1ccnc12` (stereo not given) here?
Answer: -105%

Question: With `CN1CC(=O)N(c2cnn(C)c2)CC12CCN(Cc1cccs1)C2` (stereo not given) as the molecule, how does the cytotoxicity at 10 µM read?
Answer: 3.48%

Question: With `CS(=O)(=O)N1CC[C@@H]2[C@@H]1CCN2Cc1ccc2c(c1)OCO2` as the molecule, how does the cytotoxicity at 10 µM read?
Answer: -5.96%

Question: With `Cc1ccccc1CN1CCC2(CC1)CN(S(=O)(=O)c1ccccc1)C2` as the molecule, how does the cytotoxicity at 10 µM read?
Answer: -2.78%

Question: With `COCCNC(=O)[C@H]1C[C@@H]2CCN(c3ccncn3)C[C@H]2O1` as the molecule, how does the cytotoxicity at 10 µM read?
Answer: 2.4%

Question: With `O=C1N(c2cncnc2)CCC12CCCN(Cc1cccnc1)C2` (stereo not given) as the molecule, how does the cytotoxicity at 10 µM read?
Answer: -79.6%

Question: Which cytotoxicity at 10 µM does the source give for `O=C(NCc1ccco1)[C@H]1CC[C@@H]2[C@@H](CCN2c2ncccn2)O1` here?
Answer: -69.6%

Question: For `CC(C)N1CCC2(CC1)CC(NCc1ccccn1)c1ccccc1O2` (stereo not given), which cytotoxicity at 10 µM is on record?
Answer: 0.806%

Question: Which cytotoxicity at 10 µM does the source give for `CNC(=O)N1C[C@@H]2C[C@H](C(=O)NCc3cccnc3)[C@H](C1)O2` here?
Answer: 6.43%

Question: For `CCCC12CN3CC(C)(CN(C1)C3c1[nH]c(=O)[nH]c(=O)c1C)C2=O` (stereo not given), which cytotoxicity at 10 µM is on record?
Answer: 3.15%

Question: Which cytotoxicity at 10 µM does the source give for `O=C(Nc1ccc(F)cc1)N1C[C@@H]2C[C@H](C(=O)N3CCCC3)[C@H](C1)O2` here?
Answer: 7.06%

Question: With `CCc1nccc(CN2CCC(CNC(=O)C3CCC(C)CC3)C2)n1` (stereo not given) as the molecule, how does the cytotoxicity at 10 µM read?
Answer: -4.51%

Question: With `O=C(NCc1ccccc1)[C@H]1C[C@H]2CN(C(=O)NC3CCCC3)C[C@@H]1O2` as the molecule, how does the cytotoxicity at 10 µM read?
Answer: 2.17%
